# Measurements of several laboratories.
# Compare with care: the assays were run in different laboratories.
# Target: Bone morphogenetic protein receptor type-2 (BMPR2, Homo sapiens, UniProt Q13873)
# Sequence (Q13873 27-1038, as in one of the studies): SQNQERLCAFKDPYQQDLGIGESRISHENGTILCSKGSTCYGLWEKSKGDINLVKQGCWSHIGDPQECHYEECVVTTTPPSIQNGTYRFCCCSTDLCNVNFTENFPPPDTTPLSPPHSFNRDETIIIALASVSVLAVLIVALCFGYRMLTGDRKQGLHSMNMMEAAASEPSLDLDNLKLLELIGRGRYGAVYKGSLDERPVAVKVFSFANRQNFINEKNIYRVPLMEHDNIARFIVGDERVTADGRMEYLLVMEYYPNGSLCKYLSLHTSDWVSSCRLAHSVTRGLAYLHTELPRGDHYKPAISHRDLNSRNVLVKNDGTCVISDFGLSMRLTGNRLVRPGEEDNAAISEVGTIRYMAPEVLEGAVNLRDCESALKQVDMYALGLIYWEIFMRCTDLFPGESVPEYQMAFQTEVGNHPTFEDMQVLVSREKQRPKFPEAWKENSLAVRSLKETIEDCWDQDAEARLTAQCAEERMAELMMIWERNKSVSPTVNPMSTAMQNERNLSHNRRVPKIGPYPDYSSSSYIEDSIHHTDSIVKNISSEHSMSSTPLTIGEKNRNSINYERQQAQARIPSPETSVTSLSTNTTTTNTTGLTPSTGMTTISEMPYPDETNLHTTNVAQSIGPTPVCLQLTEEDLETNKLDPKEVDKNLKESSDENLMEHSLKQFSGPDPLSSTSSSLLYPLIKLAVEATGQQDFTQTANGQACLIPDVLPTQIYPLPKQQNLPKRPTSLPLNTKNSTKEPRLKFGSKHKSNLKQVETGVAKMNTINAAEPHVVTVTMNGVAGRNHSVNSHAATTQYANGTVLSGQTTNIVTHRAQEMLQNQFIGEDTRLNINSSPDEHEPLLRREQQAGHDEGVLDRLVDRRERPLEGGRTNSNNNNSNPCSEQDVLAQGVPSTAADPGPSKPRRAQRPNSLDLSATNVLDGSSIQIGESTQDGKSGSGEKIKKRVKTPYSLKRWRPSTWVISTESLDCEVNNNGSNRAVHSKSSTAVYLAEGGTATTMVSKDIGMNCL
Structure (SMILES),assay,setting,remaining binding [%]
O=C(c1ccc(Nc2ncc(Cl)c(-c3cc4ccccc4s3)n2)cc1)N1CCC(N2CCCC2)CC1,"binding, competition with immobilised ligand",1 µM,29
COc1cccc(CNC(=O)c2nc3scc(COCc4ccc(C(=O)O)cc4)c3c(=O)[nH]2)c1,"cell-free assay, competition with immobilised ligand",1 µM,71.8
O=C(Nc1c[nH]nc1C(=O)NC1CCNCC1)c1cc(F)cc(F)c1,"binding, competition with immobilised ligand",1 µM,100
O=C(NCCCN1CCOCC1)c1ccc(Nc2nccc(-c3cc4ccccc4s3)n2)cc1,"binding, competition with immobilised ligand",1 µM,66
O=C(O)c1cc(-c2ccc(C3CCNCC3)cc2)c2ccc(-c3ccc(C(F)(F)F)cc3)cc2c1,"cell-free assay, competition with immobilised ligand",1 µM,100
CN(C)c1ncc(F)c(-c2cnn3ncccc23)n1,binding,1 µM,74
C[C@@H]1CN(c2ccc3ncc(-c4ccc5[nH]nc(C6CC6)c5c4)n3n2)C[C@H](C)O1,"binding, competition with immobilised ligand",50 nM,89
N#Cc1ccccc1CSc1nnc2c(n1)[nH]c1ccccc12,"binding, competition with immobilised ligand",10 µM,90
CCN1CCN(Cc2ccc(C(=O)Nc3ccc(C)c(Oc4ccc5c(c4)CC(=O)N5)c3)cc2C(F)(F)F)CC1,"binding, competition with immobilised ligand",1 µM,100
COc1ccnn2ncc(-c3ccnc(N(C)C)n3)c12,binding,1 µM,65
COc1cnc(Nc2cccc(S(N)(=O)=O)c2)nc1N1CCN(c2ccccc2)C(=O)C1,"binding, competition with immobilised ligand",1 µM,0
O=C(NCc1ncc(C(F)(F)F)cc1Cl)c1ccc2c(c1)C1(CCS(=O)(=O)CC1)[C@H](C1CC1)N2S(=O)(=O)c1ccc(F)cc1,"cell-free assay, competition with immobilised ligand",1 µM,80
C[C@H]1CCN(c2nccc(-c3cnn4ncccc34)n2)C1,binding,1 µM,97
CSc1cccnc1N1CCN(Cc2nc3ccccc3[nH]2)CC1,"cell-free assay, competition with immobilised ligand",1 µM,80
CNC(=O)[C@@H]1CC[C@@H](n2c(-c3ccc4cnccc4c3)nc3ccc(C(=O)NCc4cccc(C(N)=O)c4)cc32)C1,"binding, competition with immobilised ligand",1 µM,0.25
O=C(NCCCN1CCOCC1)c1ccc(Nc2ncc(Cl)c(-c3ccc(Cl)s3)n2)cc1,"binding, competition with immobilised ligand",1 µM,55
CN(C)c1nccc(-c2cnn3ncccc23)n1,binding,1 µM,99
Nc1ncc2c(n1)-c1c([nH]c3ccc(C#CC4CC4)cc13)CCCC2,"binding, competition with immobilised ligand",1 µM,96
N[C@@H]1CCN(c2nccc(-c3cnn4ncccc34)n2)C1,binding,1 µM,100
CNCc1ccccc1-c1csc([C@@H](C)Nc2nc(C)nc3cc(OC)c(OC)cc23)c1,"cell-free assay, competition with immobilised ligand",1 µM,100
CN(C)c1nccc(-c2cnc3ncccn23)n1,binding,1 µM,67
NS(=O)(=O)c1cc(NC(=O)Cc2ccccc2)ccc1Oc1cccc(Cl)c1,"cell-free assay, competition with immobilised ligand",1 µM,73
CN(CCCC(F)(F)F)c1nccc(-c2cnn3ncccc23)n1,binding,1 µM,97
CCOC(=O)c1cc2cc(-c3cc(C(=O)NCc4ccc(C(=O)O)cc4)nn3C)ccc2[nH]1,"cell-free assay, competition with immobilised ligand",0.1 µM,82
